For 23 compounds, inhibition, Activity and IC50 results are on record in ChEMBL document CHEMBL2384908, “Discovery of novel bromophenol 3,4-dibromo-5-(2-bromo-3,4-dihydroxy-6-(isobutoxymethyl)benzyl)benzene-1,2-diol as protein tyrosine phosphatase 1B inhibitor and its anti-diabetic properties in C57BL/KsJ-db/db mice” (Eur J Med Chem, 2013).

Data set [1] deals with T1, Tyrosine-protein phosphatase non-receptor type 1 (Homo sapiens) (UniProt P18031).
T1 sequence (whole entry): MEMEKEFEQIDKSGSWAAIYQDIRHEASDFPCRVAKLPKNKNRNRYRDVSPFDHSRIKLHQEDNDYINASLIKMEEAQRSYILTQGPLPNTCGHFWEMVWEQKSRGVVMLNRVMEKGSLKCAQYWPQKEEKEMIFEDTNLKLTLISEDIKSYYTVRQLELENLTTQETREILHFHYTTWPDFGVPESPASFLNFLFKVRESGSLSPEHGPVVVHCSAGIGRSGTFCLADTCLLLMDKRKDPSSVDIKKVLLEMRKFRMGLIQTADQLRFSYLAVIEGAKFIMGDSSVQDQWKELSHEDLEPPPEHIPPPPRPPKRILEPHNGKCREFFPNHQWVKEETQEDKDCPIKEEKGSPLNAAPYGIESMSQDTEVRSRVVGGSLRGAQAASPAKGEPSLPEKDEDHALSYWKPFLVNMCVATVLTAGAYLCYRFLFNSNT
The settings on record: at 20 µg/mL.

Data set [2] concerns the target T1, Tyrosine-protein phosphatase non-receptor type 1 (Homo sapiens). To be noted: at 5 µg/mL.
For data set [3], the system named is Mus musculus. Description: Antidyslipidemic activity in C57BL/KsJ db/db mouse assessed as reduction of total cholesterol level in blood at 25 mg/kg, po administered for 6 weeks (reference value: 3.3 +/- 0.5 mmol/l). The format is functional.
Data set [4] relates to Mus musculus. As to the kind of experiment: Antidyslipidemic activity in C57BL/KsJ db/db mouse assessed as reduction of total cholesterol level in blood at 25 mg/kg, po administered for 6 weeks measured on 2nd week (reference value: 3.5 +/- 0.2 mmol/l). The data set is classed as functional.
The subject of data set [5] is Mus musculus. Description: Toxicity in C57BL/KsJ db/db mouse assessed as mortality at 25 to 50 mg/kg, po administered for 6 weeks. The data set is classed as organism-based. Details: dose 25-50 mg/kg, route oral. To be noted: in vivo, 1008 h.
The test system of data set [6] is Mus musculus. Description: Antidyslipidemic activity in C57BL/KsJ db/db mouse assessed as reduction of triglycerides level in blood at 25 mg/kg, po administered for 6 weeks (reference value: 1.05 +/- 0.11 mmol/l). The format is functional.
Data set [7] relates to Mus musculus. Description: […] activity in C57BL/KsJ db/db mouse assessed as reduction of glycated serum protein level in blood at 25 mg/kg, po administered for 6 weeks (reference value: 1.62 +/- 0.27 mmol/l). The data set is classed as functional. The method in brief: (§1)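 db/db mice (C57BL/KsJ, 6-8 weeks, n = 10/group) given compound orally once daily for six weeks in 0.5% CMC-Na with 2% tween-80. Vehicle model group; db/dm mice as controls. At the end, overnight fast, then dosing; eyeball blood taken 1 h later into heparin tubes. HbA1c read by reagent kit. GSP measured in plasma by fructosamine method. Mean ± s.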

Data set [8] deals with Mus musculus. As to the kind of experiment: Antidyslipidemic activity in po dosed C57BL/KsJ db/db mouse assessed as reduction of triglycerides level in blood administered for 6 weeks. The data set is classed as functional, organism-based.
In data set [9] the test system is Mus musculus. As to the kind of experiment: […] activity in C57BL/KsJ db/db mouse assessed as reduction of HbA1c level in blood at 50 mg/kg, po administered for 6 weeks (reference value: 2.65 +/- 0.40%). Further details: scale not given: the % may be the effect or the level left. The data set is classed as functional. In a few lines: as §1
Data set [10] has as its system Mus musculus. Description: Antidiabetic activity in C57BL/KsJ db/db mouse assessed as reduction of blood glucose level at 25 mg/kg, po administered for 6 weeks measured on 3rd week. The format is functional. Details: scale not given: the % may be the effect or the level left. The method in brief: (§2)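 C57BL/KsJ db/db mice, 6-8 weeks old, one-week adaptation, n = 10 per group, chow and water ad libitum. Compound suspended in 0.5% CMC-Na with 2% tween-80, given orally once daily for six weeks (about 0.2 mL/20 g). Vehicle-treated db/db model group. Blood glucose read weekly by glucometer.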

For data set [11], the system named is Mus musculus. Description: Antidyslipidemic activity in C57BL/KsJ db/db mouse assessed as reduction of total cholesterol level in blood at 50 mg/kg, po administered for 6 weeks (reference value: 3.3 +/- 0.5 mmol/l). The format is functional.
Data set [12] relates to Mus musculus. As to the kind of experiment: Antidiabetic activity in C57BL/KsJ db/db mouse assessed as reduction of food and water intake at 25 to 50 mg/kg, po administered for 6 weeks. The format is functional, organism-based. In a few lines:
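db/db mice (C57BL/KsJ, 6-8 weeks), n = 10 per group, dosed orally once daily for six weeks as a suspension in 0.5% CMC-Na plus 2% tween-80. Vehicle model group; db/dm mice as non-diabetic controls. Food intake recorded weekly.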

Data set [13] has as its system Mus musculus. Description: Antidiabetic activity in C57BL/KsJ db/db mouse assessed as reduction of blood glucose level at 50 mg/kg, po administered for 6 weeks measured on 3rd week. The format is functional. Details: scale not given: the % may be the effect or the level left. In a few lines:
as §2

The test system of data set [14] is Mus musculus. As to the kind of experiment: Antidyslipidemic activity in C57BL/KsJ db/db mouse assessed as reduction of triglycerides level in blood at 25 mg/kg, po administered for 6 weeks measured on 2nd week (reference value: 1.08 +/- 0.07 mmol/l). The format is functional.
In data set [15] the test system is Mus musculus. Description: Antidyslipidemic activity in po dosed C57BL/KsJ db/db mouse assessed as reduction of total cholesterol level in blood administered for 6 weeks. The data set is classed as functional, organism-based.
The test system of data set [16] is Mus musculus. Description: Toxicity in C57BL/KsJ db/db mouse assessed as change in body weight at 25 to 50 mg/kg, po administered for 6 weeks. Further details: dose 25-50 mg/kg, route oral. To be noted: in vivo, 1008 h. The data set is classed as organism-based.
Data set [17] concerns Mus musculus. As to the kind of experiment: Antidyslipidemic activity in C57BL/KsJ db/db mouse assessed as reduction of triglycerides level in blood at 50 mg/kg, po administered for 6 weeks measured on 2nd week (reference value: 1.08 +/- 0.07 mmol/l). The format is functional.
The test system of data set [18] is Mus musculus. As to the kind of experiment: Antidyslipidemic activity in C57BL/KsJ db/db mouse assessed as reduction of total cholesterol level in blood at 50 mg/kg, po administered for 6 weeks measured on 2nd week (reference value: 3.5 +/- 0.2 mmol/l). The format is functional.
Data set [19] concerns Mus musculus. As to the kind of experiment: Antidyslipidemic activity in C57BL/KsJ db/db mouse assessed as reduction of triglycerides level in blood at 50 mg/kg, po administered for 6 weeks (reference value: 1.05 +/- 0.11 mmol/l). The data set is classed as functional.
Data set [20] concerns Mus musculus. As to the kind of experiment: […] activity in C57BL/KsJ db/db mouse assessed as reduction of HbA1c level in blood at 25 mg/kg, po administered for 6 weeks (reference value: 2.65 +/- 0.40%). Details: scale not given: the % may be the effect or the level left. The data set is classed as functional. In a few lines:
as §1

Data set [21] relates to Mus musculus. Description: […] activity in C57BL/KsJ db/db mouse assessed as reduction of glycated serum protein level in blood at 50 mg/kg, po administered for 6 weeks (reference value: 1.62 +/- 0.27 mmol/l). The format is functional. The method in brief: as §1
Data set [22] concerns the target T2, Tyrosine-protein phosphatase non-receptor type 1 (Homo sapiens, UniProt P18031).
T2 sequence (P18031 whole entry): T1 sequence (whole entry)
Description: Inhibition of human recombinant GST-tagged PTP1B using para-nitrophenyl phosphate as substrate after 2 mins.

In data set [23] the test system is Mus musculus. Description: Antidiabetic activity in C57BL/KsJ db/db mouse assessed as reduction of blood glucose level at 50 mg/kg, po administered for 6 weeks measured on first week. The data set is classed as functional. The method in brief: as §2
Data set [24] concerns Mus musculus. As to the kind of experiment: Antidiabetic activity in C57BL/KsJ db/db mouse assessed as reduction of blood glucose level at 50 mg/kg, po administered for 6 weeks. The format is functional. In a few lines:
as §2

SMILES strings stand for the structures. Calls of active or inactive are those of the source. The calls are words filed in the database; no cut-off is given here.

For the compound `CCCOCc1cc(O)c(O)c(Br)c1Cc1cc(O)c(O)c(Br)c1Br`, the values for the inhibition in data set [1] and in data set [2] were 86.2% and 55.7%, respectively.
As for `CC(C)COCc1cc(O)c(O)c(Br)c1Cc1cc(O)c(O)c(Br)c1Br`, the Activity with Mus musculus [3] was 8.5 mmol/L; in the data set with Mus musculus [4] it was 7.7 mmol/L; in the data set with Mus musculus [5], “Non-toxic”; in the data set with Mus musculus [6], 1.41 mmol/L; with Mus musculus [7], 3.29 mmol/L; with Mus musculus [8], “Dose-dependent effect”. Besides, the Activity is 3.03% in the data set with Mus musculus [9]; 32.7% in the data set on Mus musculus [10]; 9.1 mmol/L with Mus musculus [11]; 36.4% in the data set with Mus musculus [13]; 1.16 mmol/L with Mus musculus [14]; “Dose-dependent effect” with Mus musculus [15]. The Activity entry with Mus musculus [16] was “Toxic”; in the data set with Mus musculus [17], 1.35 mmol/L; in the data set on Mus musculus [18], 7.8 mmol/L; in the data set on Mus musculus [19], 1.48 mmol/L; in the data set with Mus musculus [20], 3.24%; with Mus musculus [21], 3 mmol/L. The inhibition in data set [1] was 96.2%; in [2], 48.3%. Moreover, in the data set on Mus musculus [12], the result was Active.
Take `COc1cc(Cc2c(CO)cc(OC)c(OC)c2Br)c(Br)c(Br)c1OC`: the inhibition in data set [1] was determined as 74.9%; in data set [2] it was 29.1%.
Consider `COc1cc(C2OC(=O)c3cc(OC)c(OC)c(Br)c32)c(Br)c(Br)c1OC` (configuration not stated), for which the inhibition in data set [1] came out at 10.6%.
Regarding `CCOCc1cc(O)c(O)c(Br)c1Cc1cc(O)c(O)c(Br)c1`, the results for the inhibition in [1] and in [2] were 50.6% and 17.3%, respectively.
Taken in the same sequence, the figures for `COc1cc(Cc2c(C)cc(OC)c(OC)c2Br)c(Br)c(Br)c1OC` were 87.5% and 43.1%.
On to `Oc1cc(Cc2cc(Br)c(O)c(Br)c2Br)c(Br)c(Br)c1O`, for which the IC50 in [22] came out at 2.42 µM.
Turning to `COC(=O)c1cc(OC)c(OC)c(Br)c1C(=O)c1cc(OC)c(OC)c(Br)c1Br`, the inhibition is 55.3% in [1] and 23.8% in [2].
Taken in the same sequence, the figures for `COc1cc(C)c(Cc2c(Br)c(Br)c(OC)c(OC)c2Br)c(Br)c1OC` were 72.6% and 38.2%.
In data set [1], `COc1cc(C2OCc3cc(OC)c(OC)c(Br)c32)c(Br)c(Br)c1OC` (configuration not stated) came in with an inhibition of 11.4%.
In the case of `Cc1cc(O)c(O)c(Br)c1Cc1cc(O)c(O)c(Br)c1Br`, the inhibition came to 53.4% in data set [1] and 32.1% in data set [2].
For the compound `COc1cc(C(=O)c2c(C)cc(OC)c(OC)c2Br)c(Br)c(Br)c1OC`, the inhibition in [1] was 48.6%.
Still for that read-out and setting: next, `COc1ccc(C(=O)c2c(C)cc(OC)c(OC)c2Br)cc1OC`: 28.9%.
Regarding `COc1cc(Cc2c(CO)cc(OC)c(OC)c2Br)cc(Br)c1OC`, the inhibition in [1] is 5.62%.
`COCc1cc(OC)c(OC)c(Br)c1C(=O)c1cc(OC)c(OC)c(Br)c1Br`: the inhibition in data set [1] is 61.8%; in data set [2], 17.7%.
Taken in the same sequence, the figures for `COCc1cc(O)c(O)c(Br)c1Cc1cc(O)c(O)c(Br)c1Br` were 51.9% and 25.3%.
Turning to `COc1c(Br)c(C)c(Cc2c(Br)c(Br)c(OC)c(OC)c2Br)c(Br)c1OC`, the inhibition came out at 75.3% in data set [1] and 40.1% in [2].
`COc1cc(C(=O)c2c(C)cc(OC)c(OC)c2Br)cc(Br)c1OC` registered an inhibition in data set [1] of 36.7%.
In data set [1], `COc1cc(Cc2c(C)cc(OC)c(OC)c2Br)cc(Br)c1OC` showed an inhibition of 14.5%.
In the case of `CCOCc1cc(OC)c(OC)c(Br)c1C(=O)c1cc(OC)c(OC)c(Br)c1Br`, the inhibition is 73.8% in [1] and 17.6% in data set [2].
Consider `CN(CCOc1ccc(CC2SC(=O)NC2=O)cc1)c1ccccn1` (configuration not stated) [ROSIGLITAZONE], for which the Activity was 8.9 mmol/L in the data set on Mus musculus [23]; 8 mmol/L in the data set on Mus musculus [24]; 2.56% in the data set with Mus musculus [9]; 7.7 mmol/L with Mus musculus [11]; 1.06 mmol/L in the data set on Mus musculus [17]; 6.5 mmol/L in the data set with Mus musculus [18]. In addition, the Activity is 1.29 mmol/L in the data set on Mus musculus [19] and 2.6 mmol/L in the data set on Mus musculus [21].
As for `CCCCOCc1cc(O)c(O)c(Br)c1Cc1cc(O)c(O)c(Br)c1Br`, the inhibition in [1] is 64.6%; in data set [2] it was 27.2%.
Regarding `COc1cc(C(=O)c2c(C(=O)O)cc(OC)c(OC)c2Br)c(Br)c(Br)c1OC`, the inhibition in [1] is 29.9%.
